Assay results taken from ChEMBL document CHEMBL3297675, “Mahorones, highly brominated cyclopentenones from the red alga Asparagopsis taxiformis” (J Nat Prod, 2014).
In brackets after ≈: the same amount, converted by molar mass. Activity calls are given as the source filed them. The rule behind the calls is not given here.

What was measured:
Staphylococcus aureus [1] = assay: Antibacterial activity against methicillin-sensitive Staphylococcus aureus by resazurin-based assay; type: functional
Staphylococcus aureus [2] = assay: Antibacterial activity against methicillin-resistant Staphylococcus aureus by resazurin-based assay; type: functional
Summary of the method: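 MRSA was grown in Luria Broth liquid culture with diluted inoculum, compound added from a DMSO stock. Plates were incubated overnight at 37 °C and scored for visible growth by turbidity or fluorescence, with resazurin as the viability read-out. Tests were run in triplicate within one experiment.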

Acinetobacter baumannii = assay: Antibacterial activity against Acinetobacter baumannii by resazurin-based assay; type: functional
Escherichia coli [3] = assay: Antibacterial activity against Escherichia coli 5746 by resazurin-based assay; type: functional
Summary of the method: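 Liquid broth assay in Luria Broth, inoculum plus compound from 0.312 mM DMSO stock. Tested at 5 μM final in triplicate within one experiment. Overnight incubation at 37 °C. Growth read by turbidity or fluorescence, with viability scored using resazurin at 0.002% final.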

HT-29 = assay: Cytotoxicity against human HT-29 cells after 24 hrs by MTT assay; type: functional, cell-based
Summary of the method: (§1)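 MTT assay with cells seeded at 3 × 10^4 cells/well. Compound taken from 1 mM DMSO stock, diluted 1/200 into medium and left on cells 24 h at 37 °C, 5% CO2. MTT then added at 0.5 mg·mL−1 in phenol red-free MEM for 3 h. Formazan dissolved in DMSO and absorbance read at 570 nm.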

HepG2 = assay: Cytotoxicity against human HepG2 cells after 24 hrs by MTT assay; type: functional, cell-based; summary of the method: as §1
Escherichia coli [4] = assay: Antibacterial activity against Escherichia coli 2884 by resazurin-based assay; type: functional
MCF7 = assay: Cytotoxicity against human MCF7 cells after 24 hrs by MTT assay; type: functional, cell-based; summary of the method: as §1
A549 = assay: Cytotoxicity against human A549 cells after 24 hrs by MTT assay; type: functional, cell-based; summary of the method: as §1
Aspergillus fumigatus [5] = assay: Antifungal activity against Aspergillus fumigatus by resazurin-based assay; type: functional
Summary of the method: (§2)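 Liquid assay in modified RPMI medium: RPMI-1640, Yeast Nitrogen Base, 1.8% glucose, 40 mM HEPES pH 7.1. Compound added from 0.5 mM solution before inoculum. Tested at 5 μM final in triplicate. Amphotericin B curve (0.5−4 μg·mL−1) run as control. Incubated overnight at 37 °C, then viability scored with resazurin at 0.002% final.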

Aliivibrio fischeri = assay: Toxicity in Vibrio fischeri NRRL B-11177 assessed as reduction in bioluminescence after 15 mins by microtox assay; type: organism-based; conditions: NRRL B-11177, 0.25 h
Summary of the method: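 Microtox assay with V. fischeri. Samples made up to 500 μg·mL−1 initial in artificial seawater containing 2% acetone, then tested at 45, 22.5, 11.25 and 5.625% of initial, in triplicate. Light loss read after 15 min exposure, γ = (I0/It) − 1. EC50 taken from log γ versus log concentration regression at γ = 1.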

[6] = Cytotoxicity against human Fa2N-4 cells after 24 hrs by MTT assay; type: cell-based; conditions: fa2n-4, 24 h; summary of the method: as §1
Pseudomonas aeruginosa = assay: Antibacterial activity against Pseudomonas aeruginosa by resazurin-based assay; type: functional
Aspergillus fumigatus [7] = assay: Antifungal activity against Aspergillus fumigatus by resazurin-based assay in presence of caspofungin enhancer; type: functional; summary of the method: as §2
[8] = Cytotoxicity against human Fa2N-4 cells assessed as growth inhibition at 5 uM after 24 hrs by MTT assay relative to control; type: cell-based; conditions: read-out: GI
Summary of the method: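 Fa2N4 healthy liver cells seeded at 3 × 10^4 cells/well. Exposed to compound at 5 μM (1 mM DMSO stock diluted 1/200) for 24 h at 37 °C, 5% CO2. Then 0.5 mg·mL−1 MTT for 3 h, formazan dissolved in DMSO, absorbance at 570 nm. Growth inhibition expressed as percent.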

Structure (SMILES)	MIC80 (Staphylococcus aureus [1])	MIC80 (Staphylococcus aureus [2])	MIC80 (Acinetobacter baumannii)	MIC80 (Escherichia coli [3])	MIC80 (Escherichia coli [4])	MIC80 (Pseudomonas aeruginosa)	other results
CC1(C)S[C@@H]2[C@H](NC(=O)Cc3ccccc3)C(=O)N2[C@H]1C(=O)O [PENICILLIN G]	0.01 µg/mL (≈ 0.0299 µM)	–	–	–	–	–	–
C[C@@H](O)[C@H]1C(=O)N2C(C(=O)O)=C(SCCNC=N)C[C@H]12 [IMIPENEM ANHYDROUS]	–	8 µg/mL (≈ 26.7 µM)	–	–	–	–	–
CO[C@H]1/C=C/O[C@@]2(C)Oc3c(C)c(O)c4c(O)c(c(/C=N/N5CCN(C)CC5)c(O)c4c3C2=O)NC(=O)/C(C)=C\C=C\[C@H](C)[C@H](O)[C@@H](C)[C@@H](O)[C@@H](C)[C@H](OC(C)=O)[C@@H]1C [RIFAMPIN]	–	–	1 µg/mL (≈ 1.22 µM)	–	–	–	–
O=C1C(Br)=C(Br)[C@@](O)(C(Br)Br)[C@@H]1Br	> 32 µg/mL	16 µg/mL (≈ 31.6 µM)	16 µg/mL (≈ 31.6 µM)	32 µg/mL (≈ 63.2 µM)	> 32 µg/mL	> 10 µg/mL	Activity (HT-29): inactive; Activity (HepG2): inactive; Activity (MCF7): inactive; Activity (A549): inactive; MIC80 (Aspergillus fumigatus [5]): > 32 µg/mL; EC50 (Aliivibrio fischeri): 0.08 µg/mL (≈ 0.158 µM); Activity [6]: Non-toxic; MIC80 (Aspergillus fumigatus [7]): > 32 µg/mL
CO[C@@H]1[C@@H](OC(N)=O)[C@@H](O)[C@H](Oc2ccc3c(O)c(NC(=O)c4ccc(O)c(CC=C(C)C)c4)c(=O)oc3c2C)OC1(C)C [NOVOBIOCIN]	–	–	–	0.1 µg/mL (≈ 0.163 µM)	0.3 µg/mL (≈ 0.49 µM)	–	–
O=C1C[C@](O)(C(Br)Br)C(Br)=C1Br	> 32 µg/mL	16 µg/mL (≈ 37.4 µM)	8 µg/mL (≈ 18.7 µM)	16 µg/mL (≈ 37.4 µM)	> 32 µg/mL	> 10 µg/mL	Activity (HT-29): inactive; Activity (HepG2): inactive; inhibition at 24 h, 5 µM [8]: 53%; Activity (MCF7): inactive; Activity (A549): inactive; MIC80 (Aspergillus fumigatus [5]): > 32 µg/mL; EC50 (Aliivibrio fischeri): 0.07 µg/mL (≈ 0.164 µM); MIC80 (Aspergillus fumigatus [7]): > 32 µg/mL
O=C(O)c1cn(C2CC2)c2cc(N3CCNCC3)c(F)cc2c1=O [CIPROFLOXACIN]	–	–	–	–	–	1.5 µg/mL (≈ 4.53 µM)	–
